Measurements: ChEMBL document CHEMBL3085623, “Oridonin ring A-based diverse constructions of enone functionality: identification of novel dienone analogues effective for highly aggressive breast cancer by inducing apoptosis” (J Med Chem, 2013)
Activity calls are given as the source filed them. The calls are words filed in the database; no cut-off is given here.

How the values were obtained:
MDA-MB-231 [1] = experiment: Induction of apoptosis in human MDA-MB-231 cells assessed as early apoptotic cells at 10 uM after 24 hrs using FITC-annexin V and propidium iodide staining by flow cytometry (reference value: 4.55 to 4.85 %); type: functional
MDA-MB-231 [2] = experiment: Induction of apoptosis in human MDA-MB-231 cells assessed as dead cells at 10 uM after 24 hrs using FITC-annexin V and propidium iodide staining by flow cytometry (reference value: 0.3 to 1.00 %); type: functional
MDA-MB-231 [3] = experiment: Induction of apoptosis in human MDA-MB-231 cells assessed as late apoptotic cells at 5 uM after 24 hrs using FITC-annexin V and propidium iodide staining by flow cytometry (reference value: 5.5 to 11.0 %); type: functional
MDA-MB-231 [4] = experiment: Induction of apoptosis in human MDA-MB-231 cells assessed as early apoptotic cells at 5 uM after 24 hrs using FITC-annexin V and propidium iodide staining by flow cytometry (reference value: 4.55 to 4.85 %); type: functional
MDA-MB-231 [5] = experiment: Induction of apoptosis in human MDA-MB-231 cells assessed as downregulation of p65 NF-kappaB level at 2.5 to 10 uM after 48 hrs by Western blot analysis; type: functional, cell-based
Procedure, shortened: (§1)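 MDA-MB-231 cells treated 48 h with DMSO or compound. Lysates quantified by Bradford; 30 μg protein run on SDS-PAGE and transferred to PVDF. Blocked in 5% milk, then probed overnight: anti-Bcl-2 1:200, Bax 1:1000, PARP 1:10000, NF-κB p65 1:2000, caspase-3 1:1000, β-actin 1:20000. ECL detection.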

MDA-MB-231 [6] = experiment: Induction of apoptosis in human MDA-MB-231 cells assessed as late apoptotic cells at 10 uM after 24 hrs using FITC-annexin V and propidium iodide staining by flow cytometry (reference value: 5.5 to 11.0 %); type: functional
MDA-MB-231 [7] = experiment: Induction of apoptosis in human MDA-MB-231 cells assessed as downregulation of Bcl2 level at 2.5 to 10 uM after 48 hrs by Western blot analysis; type: functional, cell-based; procedure, shortened: as §1
MDA-MB-231 [8] = experiment: Induction of apoptosis in human MDA-MB-231 cells assessed as live cells at 10 uM after 24 hrs using FITC-annexin V and propidium iodide staining by flow cytometry (reference value: 83.45 to 89.30 %); type: functional
MDA-MB-231 [9] = experiment: Induction of apoptosis in human MDA-MB-231 cells assessed as live cells at 1 uM after 24 hrs using FITC-annexin V and propidium iodide staining by flow cytometry (reference value: 83.45 to 89.30 %); type: functional
HMEC = experiment: Growth inhibition of human HMEC cells after 24 hrs
MDA-MB-231 [10] = experiment: Induction of apoptosis in human MDA-MB-231 cells assessed as dead cells at 1 uM after 24 hrs using FITC-annexin V and propidium iodide staining by flow cytometry (reference value: 0.3 to 1.00 %); type: functional
MDA-MB-231 [11] = experiment: Antiproliferative activity against human MDA-MB-231 cells after 48 hrs by MTT assay; type: functional, cell-based; details: MDA-MB-231, 48 h
Procedure, shortened: (§2)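 Seeded at 1 × 10^4 cells/well, then exposed to DMSO or compound at 0.01, 0.1, 1, 5, 10 and 100 μM for 48 h. MTT (5 mg/mL in PBS) added for a further 4 h, formazan dissolved in DMSO, OD read at 550 nm. Quadruplicate wells per concentration. IC50 from curve fitting; mean ± SE of three independent experiments.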

MDA-MB-231 [12] = experiment: Induction of apoptosis in human MDA-MB-231 cells assessed as PARP cleavage after 48 hrs by Western blot analysis; type: functional, cell-based; procedure, shortened: as §1
MCF7 = experiment: Antiproliferative activity against human MCF7 cells after 48 hrs by MTT assay; type: functional, cell-based; details: MCF7, 48 h; procedure, shortened: as §2
MDA-MB-231 [13] = experiment: Induction of apoptosis in human MDA-MB-231 cells after 24 hrs using FITC-annexin V and propidium iodide staining by flow cytometry; type: functional, cell-based
MDA-MB-231 [14] = experiment: Induction of apoptosis in human MDA-MB-231 cells assessed as dead cells at 5 uM after 24 hrs using FITC-annexin V and propidium iodide staining by flow cytometry (reference value: 0.3 to 1.00 %); type: functional
MDA-MB-231 [15] = experiment: Induction of apoptosis in human MDA-MB-231 cells assessed as late apoptotic cells at 1 uM after 24 hrs using FITC-annexin V and propidium iodide staining by flow cytometry (reference value: 5.5 to 11.0 %); type: functional
MDA-MB-231 [16] = experiment: Induction of apoptosis in human MDA-MB-231 cells assessed as upregulation of Bax level at 2.5 to 10 uM after 48 hrs by Western blot analysis; type: functional, cell-based; procedure, shortened: as §1
cells = details: Homo sapiens, NCI/ADR-RES, 48 h
MDA-MB-231 [17] = experiment: Inhibition of colony formation of human MDA-MB-231 cells at 0.625 to 10 uM after 2 weeks by crystal violet staining-based GelCount method; type: functional, cell-based
Procedure, shortened: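 MDA-MB-231 cells seeded at 800/well and left 24 h. Then treated with 0.625–10 μM compound or DMSO, medium with compound renewed every 72 h for two weeks. Stained with 0.01% crystal violet for 10 min after PBS washes. Whole-well density quantified on GelCount. Triplicate; SD; one-way ANOVA.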

MDA-MB-231 [18] = experiment: Induction of apoptosis in human MDA-MB-231 cells assessed as caspase3 activation after 48 hrs by Western blot analysis; type: functional, cell-based; procedure, shortened: as §1
MDA-MB-231 [19] = experiment: Induction of apoptosis in human MDA-MB-231 cells assessed as live cells at 5 uM after 24 hrs using FITC-annexin V and propidium iodide staining by flow cytometry (reference value: 83.45 to 89.30 %); type: functional
MDA-MB-231 [20] = experiment: Induction of apoptosis in human MDA-MB-231 cells assessed as early apoptotic cells at 1 uM after 24 hrs using FITC-annexin V and propidium iodide staining by flow cytometry (reference value: 4.55 to 4.85 %); type: functional
MDA-MB-231 [21] = experiment: Induction of apoptosis in human MDA-MB-231 cells assessed as upregulation of cleaved PARP level at 10 to 30 uM after 48 hrs by Western blot analysis; type: functional, cell-based; procedure, shortened: as §1
MDA-MB-231 [22] = experiment: Induction of apoptosis in human MDA-MB-231 cells assessed as downregulation of Bcl2 level at 10 to 30 uM after 48 hrs by Western blot analysis; type: functional, cell-based; procedure, shortened: as §1
MDA-MB-231 [23] = experiment: Induction of apoptosis in human MDA-MB-231 cells assessed as downregulation of p65 NF-kappaB level at 10 to 30 uM after 48 hrs by Western blot analysis; type: functional, cell-based; procedure, shortened: as §1
MDA-MB-231 [24] = experiment: Induction of apoptosis in human MDA-MB-231 cells assessed as caspase3 cleavage at 10 to 30 uM after 48 hrs by Western blot analysis; type: functional, cell-based; procedure, shortened: as §1
MDA-MB-231 [25] = experiment: Induction of apoptosis in human MDA-MB-231 cells assessed as downregulation of PARP level at 10 to 30 uM after 48 hrs by Western blot analysis; type: functional, cell-based; procedure, shortened: as §1
MDA-MB-231 [26] = experiment: Induction of apoptosis in human MDA-MB-231 cells assessed as upregulation of Bax level at 10 to 30 uM after 48 hrs by Western blot analysis; type: functional, cell-based; procedure, shortened: as §1
Mus musculus = experiment: Toxicity in human MDA-MB-231 cells xenografted nude mouse assessed as change body weight at 5 mg/kg, ip administered 5 days per week for 10 days; type: organism-based; design: dose 5 mg/kg, route intraperitoneal; details: in vivo
Procedure, shortened: (§3)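 Female nude mice, 4–6 weeks old, kept in a barrier unit on a 12 h light-dark cycle. Each mouse received 2.5 × 10^6 freshly harvested MDA-MB-231 cells in 100 μL PBS into the 3rd mammary fat pad. Mice were randomized into 3 groups. Once tumors reached 200 mm3, dosing was 5 mg/kg ip, 5 days/week for 10 days, in 50% DMSO/50% PEG. Tumor volume (0.5 × L × W2) and body weight were measured daily. One-way ANOVA.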

MDA-MB-231 [27] = experiment: Antitumor activity against human MDA-MB-231 cells xenografted in nude mouse assessed as inhibition of tumor growth at 5 mg/kg, ip administered 5 days per week for 10 days; type: functional, organism-based; design: dose 5 mg/kg; procedure, shortened: as §3

What does the source list for `C=C1C(=O)[C@@]23[C@@H]4OC(C)(C)O[C@]25OC[C@]2(C(=O)C(C=O)=CC(C)(C)[C@H]2[C@@H]5O)[C@@H]3CC[C@@H]14`?
Activity (MDA-MB-231 [1]): 11.2%; Activity (MDA-MB-231 [2]): 0.45%; Activity (MDA-MB-231 [3]): 19.25%; Activity (MDA-MB-231 [4]): 10.95%; Activity (MDA-MB-231 [5]): Active; Activity (MDA-MB-231 [6]): 36.1%; Activity (MDA-MB-231 [7]): Active; Activity (MDA-MB-231 [8]): 52.25%; Activity (MDA-MB-231 [9]): 84.95%; IC50 (HMEC): 4.51 µM; Activity (MDA-MB-231 [10]): 0.2%; IC50 (MDA-MB-231 [11]): 3.46 µM; Activity (MDA-MB-231 [12]): Dose-dependent effect; IC50 (MCF7): 1.28 µM; Activity (MDA-MB-231 [13]): Dose-dependent effect; Activity (MDA-MB-231 [14]): 0.25%; Activity (MDA-MB-231 [15]): 11.7%; Activity (MDA-MB-231 [16]): Active; IC50 (cells): 6.55 µM; inhibition (MDA-MB-231 [17]): Active; Activity (MDA-MB-231 [18]): Dose-dependent effect; Activity (MDA-MB-231 [19]): 69.55%; Activity (MDA-MB-231 [20]): 3.15%

What does the source list for `C=C1C(=O)[C@]23[C@H](O)[C@H]1CC[C@H]2[C@@]12CO[C@]3(O)[C@@H](O)[C@@H]1C(C)(C)CC[C@@H]2O` [ORIDONIN]?
Activity (MDA-MB-231 [21]): Active; Activity (MDA-MB-231 [22]): Active; IC50 (HMEC): 5.6 µM; Activity (MDA-MB-231 [23]): Active; Activity (MDA-MB-231 [24]): inactive; IC50 (MDA-MB-231 [11]): 28 µM; IC50 (MCF7): 4.36 µM; Activity (MDA-MB-231 [25]): Active; IC50 (cells): > 30 µM; Activity (MDA-MB-231 [26]): Active

With `C=C1C(=O)[C@@]23C(=O)[C@@H](O)[C@@H]4C(C)(C)[C@@H]5OC[C@]4(C(=O)/C5=C/OC)[C@@H]2CC[C@@H]1[C@H]3O` as the compound, how does the IC50 (MDA-MB-231 [11]) read?
Its IC50 is > 30 µM.

And the IC50 (MCF7)?
Its IC50 is 10.2 µM.

Which IC50 (HMEC) does the source give for `C=C1C(=O)[C@]23[C@H](O)[C@H]1CC[C@H]2[C@]12C=CC(=O)C(C)(C)[C@H]1[C@H](O)[C@@]3(O)OC2` here?
Its IC50 is 10.1 µM.

What about the IC50 (MDA-MB-231 [11]) of the same compound?
Its IC50 is 9.39 µM.

And the IC50 (MCF7)?
The IC50 was 3.48 µM.

For `C=C1C(=O)[C@@]23[C@@H]4OC(C)(C)O[C@]25OC[C@]2(C(=O)C=CC(C)(C)[C@H]2[C@@H]5O)[C@@H]3CC[C@@H]14`, which IC50 (HMEC) is on record?
The IC50 was 5.11 µM.

And the IC50 (MDA-MB-231 [11])?
The IC50 was 3.49 µM.

And the IC50 (MCF7)?
The IC50 was 0.56 µM.

Which IC50 (MDA-MB-231 [11]) does the source give for `C=C1C(=O)[C@@]23C(=O)[C@@H](O)[C@@H]4C(C)(C)[C@@H]5OC[C@]4(C(=O)/C5=C\O)[C@@H]2CC[C@@H]1[C@H]3O` here?
The IC50 was > 30 µM.

And the IC50 (MCF7)?
Its IC50 is > 30 µM.

Which results are given for `C=C1C(=O)[C@@]23[C@@H]4OC(C)(C)O[C@]25OC[C@]2(C=CC(=O)C(C)(C)[C@H]2[C@@H]5O)[C@@H]3CC[C@@H]14`?
Activity (MDA-MB-231 [1]): 8.3%; Activity (MDA-MB-231 [2]): 0.3%; Activity (MDA-MB-231 [3]): 16.55%; Activity (MDA-MB-231 [4]): 10.15%; Activity (MDA-MB-231 [5]): Active; Activity (MDA-MB-231 [6]): 39.1%; Activity (MDA-MB-231 [7]): Active; Activity (MDA-MB-231 [8]): 52.3%; Activity (MDA-MB-231 [9]): 83.05%; IC50 (HMEC): 10.2 µM; Activity (MDA-MB-231 [10]): 0.55%; IC50 (MDA-MB-231 [11]): 5.6 µM; Activity (MDA-MB-231 [12]): Dose-dependent effect; Activity (Mus musculus): Non-toxic; IC50 (MCF7): 0.98 µM; Activity (MDA-MB-231 [13]): Dose-dependent effect; TGI (MDA-MB-231 [27]): Active; Activity (MDA-MB-231 [14]): 0.3%; Activity (MDA-MB-231 [15]): 11.35%; Activity (MDA-MB-231 [16]): Active; IC50 (cells): 6.02 µM; inhibition (MDA-MB-231 [17]): Active; Activity (MDA-MB-231 [18]): Dose-dependent effect; Activity (MDA-MB-231 [19]): 73%; Activity (MDA-MB-231 [20]): 5.05%

With `C=C1C(=O)[C@]23[C@H](O)[C@H]1CC[C@H]2[C@@]12CO[C@]3(O)[C@@H](O)[C@@H]1C(C)(C)C=CC2=O` as the compound, how does the IC50 (HMEC) read?
The IC50 was 4.95 µM.

What about the IC50 (MDA-MB-231 [11]) of the same compound?
The IC50 was 2.23 µM.

What about the IC50 (MCF7) of the same compound?
Its IC50 is 1.31 µM.

And the IC50 (cells)?
Its IC50 is 5.82 µM.
